According to the M2OR odorant receptor database:
Changes are numbered by the printed parent chain.

Assays:
Conditions in all cases: stereoisomer not certain
[1] = biological target: T1, OR8D2 (Homo sapiens) (UniProt Q9GZM6)
T1 sequence (whole entry): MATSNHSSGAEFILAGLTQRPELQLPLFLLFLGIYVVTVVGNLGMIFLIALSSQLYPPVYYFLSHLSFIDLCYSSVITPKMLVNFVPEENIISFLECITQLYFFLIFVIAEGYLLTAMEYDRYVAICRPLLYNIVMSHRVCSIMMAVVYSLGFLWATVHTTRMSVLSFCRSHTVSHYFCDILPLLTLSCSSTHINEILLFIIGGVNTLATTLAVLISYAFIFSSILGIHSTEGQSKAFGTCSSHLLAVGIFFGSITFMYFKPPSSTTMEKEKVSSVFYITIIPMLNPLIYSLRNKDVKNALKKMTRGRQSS
Method in brief: (§1)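 Assay methods differ from source to source, frequently being transient luciferase assays in mammalian cell lines. For each receptor–molecule pair, the label responsive (active) applies when the original authors judged the measured signal statistically different from baseline, and non-responsive (inactive) applies otherwise.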

[2] = biological target: T2, OR8D4 (Homo sapiens) (UniProt Q8NGM9)
T2 sequence (whole entry): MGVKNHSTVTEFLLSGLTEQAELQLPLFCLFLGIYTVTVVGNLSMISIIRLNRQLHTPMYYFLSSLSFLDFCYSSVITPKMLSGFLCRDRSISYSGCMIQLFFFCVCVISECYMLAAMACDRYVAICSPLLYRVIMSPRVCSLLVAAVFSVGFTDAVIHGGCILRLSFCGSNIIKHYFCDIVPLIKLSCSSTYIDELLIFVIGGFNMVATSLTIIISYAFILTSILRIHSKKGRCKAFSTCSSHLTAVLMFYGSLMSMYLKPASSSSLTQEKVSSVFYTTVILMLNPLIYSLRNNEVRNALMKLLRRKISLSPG
Method in brief: as §1

[3] = test system: T3, OR8D4 C120Y R133K
T3 sequence (whole entry): T2 sequence (whole entry) with C120Y, R133K
Method in brief: as §1

[4] = biological target: T4, OR8G1 (Homo sapiens) (UniProt Q15617)
T4 sequence (whole entry): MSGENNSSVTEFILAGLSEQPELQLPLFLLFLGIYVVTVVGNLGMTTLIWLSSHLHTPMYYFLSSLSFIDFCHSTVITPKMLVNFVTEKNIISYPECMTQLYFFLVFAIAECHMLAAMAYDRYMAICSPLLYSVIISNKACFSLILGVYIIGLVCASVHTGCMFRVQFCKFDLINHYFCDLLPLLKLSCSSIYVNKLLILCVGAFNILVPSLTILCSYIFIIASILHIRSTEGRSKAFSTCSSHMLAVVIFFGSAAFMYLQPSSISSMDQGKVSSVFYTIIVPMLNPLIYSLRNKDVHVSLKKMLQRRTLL
Method in brief: as §1

[5] = biological target: T5, OR8G5 (Homo sapiens) (UniProt Q8NG78)
T5 sequence (whole entry): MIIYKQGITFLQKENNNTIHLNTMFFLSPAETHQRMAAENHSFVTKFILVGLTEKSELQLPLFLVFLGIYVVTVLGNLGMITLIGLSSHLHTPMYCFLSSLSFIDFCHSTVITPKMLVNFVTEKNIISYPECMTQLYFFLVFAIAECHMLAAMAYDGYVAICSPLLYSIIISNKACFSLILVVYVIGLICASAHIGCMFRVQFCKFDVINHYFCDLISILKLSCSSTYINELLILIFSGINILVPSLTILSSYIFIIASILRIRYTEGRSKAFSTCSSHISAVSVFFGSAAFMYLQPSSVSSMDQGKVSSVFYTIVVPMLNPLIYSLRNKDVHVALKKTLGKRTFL
Method in brief: as §1

[6] = biological target: T6, OR8H1 (Homo sapiens) (UniProt Q8NGG4)
T6 sequence (whole entry): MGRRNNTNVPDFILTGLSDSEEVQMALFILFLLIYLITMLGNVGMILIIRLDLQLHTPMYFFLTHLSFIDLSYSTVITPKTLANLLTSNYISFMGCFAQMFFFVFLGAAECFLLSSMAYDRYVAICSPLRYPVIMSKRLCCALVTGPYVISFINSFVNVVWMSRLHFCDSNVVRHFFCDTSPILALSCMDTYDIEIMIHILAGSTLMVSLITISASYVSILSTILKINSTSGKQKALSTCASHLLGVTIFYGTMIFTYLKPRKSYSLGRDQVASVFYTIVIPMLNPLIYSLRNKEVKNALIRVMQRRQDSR
Method in brief: as §1

[7] = biological target: T7, OR8H2 (Homo sapiens) (UniProt Q8N162)
T7 sequence (whole entry): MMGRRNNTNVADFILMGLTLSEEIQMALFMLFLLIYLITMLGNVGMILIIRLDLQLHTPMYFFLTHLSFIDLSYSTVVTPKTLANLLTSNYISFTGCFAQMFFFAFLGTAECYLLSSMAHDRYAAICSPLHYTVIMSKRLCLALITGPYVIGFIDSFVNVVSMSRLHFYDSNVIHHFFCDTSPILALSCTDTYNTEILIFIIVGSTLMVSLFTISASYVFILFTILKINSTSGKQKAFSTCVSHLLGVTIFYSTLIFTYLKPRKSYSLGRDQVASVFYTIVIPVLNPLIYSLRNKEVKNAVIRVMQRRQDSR
Method in brief: as §1

[8] = test system: T8, OR8H2 H120Y Y169C V284M
T8 sequence (whole entry): T7 sequence (whole entry) with H120Y, Y169C, V284M
Method in brief: as §1

[9] = biological target: T9, OR8H3 (Homo sapiens) (UniProt Q8N146)
T9 sequence (whole entry): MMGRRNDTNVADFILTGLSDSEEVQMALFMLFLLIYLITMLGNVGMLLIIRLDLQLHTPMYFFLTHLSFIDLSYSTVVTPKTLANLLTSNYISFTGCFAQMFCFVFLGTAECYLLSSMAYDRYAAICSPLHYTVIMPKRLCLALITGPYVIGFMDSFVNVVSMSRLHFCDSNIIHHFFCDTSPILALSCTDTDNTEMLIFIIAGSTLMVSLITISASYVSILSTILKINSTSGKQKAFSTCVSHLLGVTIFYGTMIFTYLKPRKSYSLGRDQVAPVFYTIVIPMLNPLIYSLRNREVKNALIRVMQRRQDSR
Method in brief: as §1

[10] = test system: T10, OR8H3
T10 sequence (whole entry): T9 sequence (whole entry) with P137S
Method in brief: as §1

[11] = biological target: T11, OR8I2 (Homo sapiens) (UniProt Q8N0Y5)
T11 sequence (whole entry): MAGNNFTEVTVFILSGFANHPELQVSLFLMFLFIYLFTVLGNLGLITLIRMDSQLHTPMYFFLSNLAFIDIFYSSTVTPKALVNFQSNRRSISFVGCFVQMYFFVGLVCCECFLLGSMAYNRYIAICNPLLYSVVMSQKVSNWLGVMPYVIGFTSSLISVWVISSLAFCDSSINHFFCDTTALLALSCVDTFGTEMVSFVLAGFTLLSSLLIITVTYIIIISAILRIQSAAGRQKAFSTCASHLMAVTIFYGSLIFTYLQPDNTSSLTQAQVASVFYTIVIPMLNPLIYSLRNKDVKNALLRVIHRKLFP
Method in brief: as §1

[12] = biological target: T12, OR8J1 (Homo sapiens) (UniProt Q8NGP2)
T12 sequence (whole entry): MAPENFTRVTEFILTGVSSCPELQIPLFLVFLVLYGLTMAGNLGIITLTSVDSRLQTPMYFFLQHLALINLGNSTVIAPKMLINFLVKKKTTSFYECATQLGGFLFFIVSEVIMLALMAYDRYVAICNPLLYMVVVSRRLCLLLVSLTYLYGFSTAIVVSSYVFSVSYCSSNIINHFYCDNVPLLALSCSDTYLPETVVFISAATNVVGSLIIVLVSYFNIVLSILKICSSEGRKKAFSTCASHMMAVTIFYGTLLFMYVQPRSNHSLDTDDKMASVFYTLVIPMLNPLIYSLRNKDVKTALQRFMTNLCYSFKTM
Method in brief: as §1

[13] = test system: T13, OR8J1
T13 sequence (whole entry): T12 sequence (whole entry) with Y120C
Method in brief: as §1

[14] = biological target: T14, OR8J3 (Homo sapiens) (UniProt Q8NGG0)
T14 sequence (whole entry): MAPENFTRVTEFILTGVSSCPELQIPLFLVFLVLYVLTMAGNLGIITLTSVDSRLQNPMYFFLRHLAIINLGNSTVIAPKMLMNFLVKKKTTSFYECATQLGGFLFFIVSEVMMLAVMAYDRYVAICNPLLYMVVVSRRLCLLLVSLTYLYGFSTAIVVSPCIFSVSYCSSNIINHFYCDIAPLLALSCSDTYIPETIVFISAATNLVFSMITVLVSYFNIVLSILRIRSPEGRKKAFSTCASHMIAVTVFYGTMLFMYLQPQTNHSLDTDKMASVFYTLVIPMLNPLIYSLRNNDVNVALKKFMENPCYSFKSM
Method in brief: as §1

[15] = test system: T15, OR8J3 E4V
T15 sequence (whole entry): T14 sequence (whole entry) with E4V
Method in brief: as §1

[16] = biological target: T16, OR8K1 (Homo sapiens) (UniProt Q8NGG5)
T16 sequence (whole entry): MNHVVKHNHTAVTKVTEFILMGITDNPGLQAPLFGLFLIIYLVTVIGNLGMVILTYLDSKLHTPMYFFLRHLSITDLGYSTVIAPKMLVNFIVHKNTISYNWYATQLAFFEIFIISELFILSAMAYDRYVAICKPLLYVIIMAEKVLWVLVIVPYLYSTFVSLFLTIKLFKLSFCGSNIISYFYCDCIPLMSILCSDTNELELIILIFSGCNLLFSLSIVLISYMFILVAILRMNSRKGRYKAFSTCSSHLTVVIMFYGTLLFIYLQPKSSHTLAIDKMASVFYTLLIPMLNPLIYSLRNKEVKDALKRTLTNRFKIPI
Method in brief: as §1

[17] = biological target: T17, OR8K3 (Homo sapiens) (UniProt Q8NH51)
T17 sequence (whole entry): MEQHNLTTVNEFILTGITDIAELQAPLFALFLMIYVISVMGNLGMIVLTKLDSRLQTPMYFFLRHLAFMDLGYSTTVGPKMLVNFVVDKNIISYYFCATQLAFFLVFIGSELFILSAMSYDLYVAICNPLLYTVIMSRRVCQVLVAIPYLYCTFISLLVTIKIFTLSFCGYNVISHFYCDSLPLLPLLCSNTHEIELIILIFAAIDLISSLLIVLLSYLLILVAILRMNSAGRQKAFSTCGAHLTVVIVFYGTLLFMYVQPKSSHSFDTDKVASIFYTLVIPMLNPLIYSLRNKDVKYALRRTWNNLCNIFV
Method in brief: as §1

[18] = biological target: T18, OR8K5 (Homo sapiens) (UniProt Q8NH50)
T18 sequence (whole entry): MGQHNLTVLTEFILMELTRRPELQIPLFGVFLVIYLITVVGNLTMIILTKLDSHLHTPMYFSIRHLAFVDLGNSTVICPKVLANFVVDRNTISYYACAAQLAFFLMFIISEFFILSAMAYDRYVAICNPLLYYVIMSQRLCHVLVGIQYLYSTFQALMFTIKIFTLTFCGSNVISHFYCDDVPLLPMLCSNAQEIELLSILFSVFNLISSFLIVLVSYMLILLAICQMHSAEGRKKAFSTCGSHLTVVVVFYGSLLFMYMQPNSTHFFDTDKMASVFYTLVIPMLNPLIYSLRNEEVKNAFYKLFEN
Method in brief: as §1

[19] = biological target: T19, OR8S1 (Homo sapiens) (UniProt Q8NH09)
T19 sequence (whole entry): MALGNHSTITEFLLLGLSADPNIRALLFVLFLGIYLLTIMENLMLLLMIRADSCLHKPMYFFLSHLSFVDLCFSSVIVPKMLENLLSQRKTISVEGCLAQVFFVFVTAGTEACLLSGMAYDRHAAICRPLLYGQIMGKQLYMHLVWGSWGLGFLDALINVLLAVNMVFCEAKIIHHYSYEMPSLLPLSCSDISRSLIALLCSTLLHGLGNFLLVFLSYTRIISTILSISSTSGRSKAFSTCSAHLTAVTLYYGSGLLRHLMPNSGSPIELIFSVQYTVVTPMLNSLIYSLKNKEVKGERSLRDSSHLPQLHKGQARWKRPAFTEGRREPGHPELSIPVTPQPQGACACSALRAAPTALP
Method in brief: as §1

[20] = biological target: OR8J2 (Homo sapiens) (UniProt Q8NGG1)
Method in brief: as §1

Measured: odorant receptor agonist call

Chain of OR8J2 (Homo sapiens) (Q8NGG1 whole entry): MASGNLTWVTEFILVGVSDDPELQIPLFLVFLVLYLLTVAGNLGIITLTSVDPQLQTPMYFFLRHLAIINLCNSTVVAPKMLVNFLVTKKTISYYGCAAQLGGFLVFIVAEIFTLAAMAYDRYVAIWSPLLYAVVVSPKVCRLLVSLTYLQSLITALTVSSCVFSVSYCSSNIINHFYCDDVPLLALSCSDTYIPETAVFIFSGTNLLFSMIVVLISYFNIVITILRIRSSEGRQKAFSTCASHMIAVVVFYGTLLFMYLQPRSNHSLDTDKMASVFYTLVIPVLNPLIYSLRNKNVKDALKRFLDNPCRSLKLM

CCC1OC(=O)C(O)=C1C (centres undefined)
not listed: [20]
inactive: all other assays above

CCC(S)C(C)CO (centres undefined)
not listed: [3] | [8] | [10] | [13] | [15] | [20]
inactive: all other assays above

CC(CO)CS (centres undefined)
not listed: [3] | [8] | [10] | [13] | [15] | [20]
inactive: all other assays above

CCCCCCC=CCCC=O
not listed: [20]
inactive: all other assays above

CCCC(S)CCOC(C)=O (centres undefined)
not listed: [20]
inactive: all other assays above

Cc1cnc(C)c(C)n1
not listed: [20]
inactive: all other assays above

CC1CCCCCCCCCCCCC(=O)C1 (centres undefined)
not listed: [3] | [8] | [10] | [13] | [15]
inactive: all other assays above

CCCCC(S)C(C)CO (centres undefined)
not listed: [3] | [8] | [10] | [13] | [15] | [20]
inactive: all other assays above

CC1=C(O)C(=O)C(C)O1 (centres undefined)
not listed: [20]
inactive: all other assays above

CC1=NC(C)C(C)S1 (centres undefined)
not listed: [20]
inactive: all other assays above

CCCCCC(S)C(C)CO (centres undefined)
not listed: [3] | [8] | [10] | [13] | [15] | [20]
inactive: all other assays above

O=C1CCOc2ccccc21
inactive: [18]

CC1=C(O)C(=O)OC1C (centres undefined)
not listed: [20]
inactive: all other assays above

O=c1ccc2ccccc2o1
inactive: [18]

CCC1OC(C)=C(O)C1=O (centres undefined)
not listed: [20]
inactive: all other assays above

CCCCCC(=O)C(C)C(C)=O (centres undefined)
not listed: [3] | [8] | [10] | [13] | [15] | [20]
inactive: all other assays above

CC(=O)c1c(C)c([N+](=O)[O-])c(C(C)(C)C)c([N+](=O)[O-])c1C
not listed: [3] | [8] | [10] | [13] | [15]
inactive: all other assays above
